The values that follow come from PubChem BioAssay AID623956 (The Scripps Research Institute Molecular Screening Center, 2012).

Activity calls are given as the source filed them.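 The calls were made as follows: active = at least 4-fold drop in recombinant frequency versus the solvent-only control; inactive = the rest.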

This test deals with E. coli recBCD-deleted + H. pylori AddAB/RecA, Hfr recombinant frequency. In words: recombination inhibition in AddAB/RecA E. coli, late-stage follow-up, counter-screen for AddAB inhibitor project, colony formation, p(addAB), p(recA), 20 µM (AID 623956). Particulars: at 20 µM; stronger effect = higher value. Put shortly: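 Assay system: recBCD-deleted E. coli recipient carrying H. pylori addAB and recA plasmids; Compound dosing: single 20 µM compound dose, DMSO vehicle; Schedule: compound exposure 1.5 h total, including 30 min mating; Technique: colony counts on selective and non-selective plates; Read-out basis: viability-corrected recombinant frequency drop relative to DMSO.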
On to `O=C(Nc1ncccn1)c1ccc([N+](=O)[O-])o1`, for which the fold reduction was 0.9 (inactive).

Take `O=C(Nc1cccc(NC(=O)c2ccccc2Cl)c1)c1ccc([N+](=O)[O-])o1`: the fold reduction is 0.8 (inactive).

For `CCn1cc(C(=O)O)c(=O)c2cnc(N3CCN(C(=S)Nc4ccccc4C(F)(F)F)CC3)nc21`, the fold reduction was 5.

As to `O=C(Nc1ccc(N2CCOCC2)cc1)c1ccc([N+](=O)[O-])o1`, the fold reduction was 0.8 (inactive).

Regarding `O=C(NCc1cccnc1)c1ccc([N+](=O)[O-])o1`, the fold reduction is 0.8 (inactive).

Turning to `CC(=O)Nc1ccc2nc(NC(=O)c3ccc([N+](=O)[O-])o3)sc2c1`, the fold reduction was 1.1 (inactive).

`O=C(OCC(=O)c1cccs1)c1ccc([N+](=O)[O-])o1`: the fold reduction was 0.9 (inactive).

As to `Cc1ccc2nc(/C(C#N)=C\c3ccc([N+](=O)[O-])o3)[nH]c2c1`, the fold reduction is 1 (inactive).

`NC(=O)c1ccsc1NC(=O)COC(=O)c1ccc([N+](=O)[O-])o1`: the fold reduction was 1.1 (inactive).

`Cc1cccnc1NC(=O)c1ccc([N+](=O)[O-])o1`: the fold reduction is 0.8 (inactive).

Regarding `C=CCn1c(Sc2ncc([N+](=O)[O-])s2)n[nH]c1=O`, the fold reduction is 1.1 (inactive).
